ChEMBL document CHEMBL4689842, “EUbOPEN Chemogenomics Library wave 1” (2021)
Several values for one entry are separate records, joined by “and”; a condition that tells them apart may be missing. Identical values can stand only once.

Columns and labels:
Format in all cases: toxicity, cell-based
HEK-293T [1] = test: Multiplex assay against HEK293T; conditions: human, 10 µM, compound concentration 10 uM
Procedure, shortened: (§1)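 Imaging took place on a CQ1 microscope at 37°C and 5% CO2 once compound had been added to live cells stained at seeding with Hoechst33342, BioTracker Green Microtubule Cytoskeleton Dye, MitoTracker Red and Annexin V Alexa Fluor 680. CellPathfinder machine-learning gating classed cells as Hoechst high-intensity objects or normal cells, classed normal cells as having healthy, pyknosed or fragmented nuclei, and classed pyknosed cells as mitotic or apoptotic. Tubulin, mitochondrial-mass and membrane-permeability phenotypes are per cents of the healthy-nucleus cells.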

Fibroblast [2] = test: Multiplex assay against human fibroblast; conditions: 10 µM, compound concentration 10 uM; procedure, shortened: as §1
U2OS [3] = test: Incucyte cell viability with U2OS; conditions: human, 10 µM, compound concentration 10 uM; note: filed as whole numbers so only -1 and 0 and 1 occur
Fibroblast [4] = test: Incucyte cell viability with human fibroblast; conditions: 10 µM, compound concentration 10 uM; note: filed as whole numbers so only -1 and 0 and 1 occur
HEK-293T [5] = test: Incucyte cell viability with HEK293T; conditions: human, 10 µM, compound concentration 10 uM; note: filed as whole numbers so only -1 and 0 and 1 occur
U2OS [6] = test: Multiplex assay against U2OS; conditions: human, 10 µM, compound concentration 10 uM; procedure, shortened: as §1
[7] = 6 h, replicate number 1, timepoint 6 hours
[8] = 12 h, replicate number 1, timepoint 12 hours
[9] = 18 h, replicate number 1, timepoint 18 hours
[10] = 24 h, replicate number 1, timepoint 24 hours

`COc1cc(C)c(Sc2cnc(NC(=O)c3ccc(CNC(C)C(C)(C)C)cc3)s2)cc1C(=O)N1CCN(C(C)=O)CC1` (stereo not drawn) was tested, and the “Population Apoptotic (%)” value (HEK-293T [1]; 12 h, replicate 1) was 22% and 18%, the “Population Fragmented Nuclei (%)” value (HEK-293T [1]; 12 h, replicate 1) was 20% and 17% and the “Population Healthy Nuclei (%)” value (HEK-293T [1]; 12 h, replicate 1) was 47% and 68%. For the same molecule, the “Population Hoechst High Intensity Objects (%)” value (HEK-293T [1]; 12 h, replicate 1) was 19% and 8%, the “Population Membrane Permeable-Phenotype (%)” value (HEK-293T [1]; 12 h, replicate 1) was 6% and 3% and the “Population Mitotic Cells (%)” value (HEK-293T [1]; 12 h, replicate 1) was 77% and 81%. The “Population Normal (%)” value (HEK-293T [1]; 12 h, replicate 1) was 80% and 91%, the “Population Pyknosed Nuclei (%)” value (HEK-293T [1]; 12 h, replicate 1) was 31% and 13% and the “Total Cell Count” value (HEK-293T [1]; 12 h, replicate 1) was 653 and 686. For the same molecule, the “Population Fragmented Nuclei (%)” value (HEK-293T [1]; 12 h, replicate 2) was 4% and 5%, the “Population Healthy Nuclei (%)” value (HEK-293T [1]; 12 h, replicate 2) was 86% and 89% and the “Population Hoechst High Intensity Objects (%)” value (HEK-293T [1]; 12 h, replicate 2) was 3% and 2%. For the same molecule, the “Population Membrane Permeable-Phenotype (%)” value (HEK-293T [1]; 12 h, replicate 2) was 1%, the “Population Mitochondria Different-Phenotype (%)” value (HEK-293T [1]; 12 h, replicate 2) was 22% and 9% and the “Population Mitotic Cells (%)” value (HEK-293T [1]; 12 h, replicate 2) was 85% and 95%. For the same molecule, the “Population Normal (%)” value (HEK-293T [1]; 12 h, replicate 2) was 96% and 97%, the “Population Pyknosed Nuclei (%)” value (HEK-293T [1]; 12 h, replicate 2) was 9% and 4% and the “Total Cell Count” value (HEK-293T [1]; 12 h, replicate 2) was 1194 and 1652. The “Population Apoptotic (%)” value (HEK-293T [1]; 24 h, replicate 1) was 28% and 21%, the “Population Fragmented Nuclei (%)” value (HEK-293T [1]; 24 h, replicate 1) was 19% and 13% and the “Population Healthy Nuclei (%)” value (HEK-293T [1]; 24 h, replicate 1) was 65% and 78%. For the same molecule, the “Population Hoechst High Intensity Objects (%)” value (HEK-293T [1]; 24 h, replicate 1) was 14% and 6%, the “Population Membrane Permeable-Phenotype (%)” value (HEK-293T [1]; 24 h, replicate 1) was 10% and 6% and the “Population Mitotic Cells (%)” value (HEK-293T [1]; 24 h, replicate 1) was 71% and 78%. For the same molecule, the “Population Normal (%)” value (HEK-293T [1]; 24 h, replicate 1) was 85% and 93%, the “Population Pyknosed Nuclei (%)” value (HEK-293T [1]; 24 h, replicate 1) was 14% and 7% and the “Total Cell Count” value (HEK-293T [1]; 24 h, replicate 1) was 664 and 754. The “Population Apoptotic (%)” value (HEK-293T [1]; 24 h, replicate 2) was 7% and 4%, the “Population Fragmented Nuclei (%)” value (HEK-293T [1]; 24 h, replicate 2) was 15% and 22% and the “Population Healthy Nuclei (%)” value (HEK-293T [1]; 24 h, replicate 2) was 81% and 74%. The “Population Hoechst High Intensity Objects (%)” value (HEK-293T [1]; 24 h, replicate 2) was 3%, the “Population Membrane Permeable-Phenotype (%)” value (HEK-293T [1]; 24 h, replicate 2) was 8% and 5% and the “Population Mitochondria Different-Phenotype (%)” value (HEK-293T [1]; 24 h, replicate 2) was 5% and 2%. The “Population Mitotic Cells (%)” value (HEK-293T [1]; 24 h, replicate 2) was 92% and 95%, the “Population Normal (%)” value (HEK-293T [1]; 24 h, replicate 2) was 96% and the “Population Pyknosed Nuclei (%)” value (HEK-293T [1]; 24 h, replicate 2) was 3% and 2%. For the same molecule, the “Total Cell Count” value (HEK-293T [1]; 24 h, replicate 2) was 2038 and 2847, the “Population Apoptotic (%)” value (Fibroblast [2]; 12 h, replicate 1) was 67% and 75% and the “Population Fragmented Nuclei (%)” value (Fibroblast [2]; 12 h, replicate 1) was 22% and 35%. The “Population Healthy Nuclei (%)” value (Fibroblast [2]; 12 h, replicate 1) was 60% and 50%, the “Population Hoechst High Intensity Objects (%)” value (Fibroblast [2]; 12 h, replicate 1) was 12% and the “Population Membrane Permeable-Phenotype (%)” value (Fibroblast [2]; 12 h, replicate 1) was 6%. For the same molecule, the “Population Mitotic Cells (%)” value (Fibroblast [2]; 12 h, replicate 1) was 32% and 25%, the “Population Normal (%)” value (Fibroblast [2]; 12 h, replicate 1) was 87% and the “Population Pyknosed Nuclei (%)” value (Fibroblast [2]; 12 h, replicate 1) was 14%. For the same molecule, the “Population Tubulin-Different-Phenotype (%)” value (Fibroblast [2]; 12 h, replicate 1) was 4% and 12%, the “Total Cell Count” value (Fibroblast [2]; 12 h, replicate 1) was 276 and 186 and the “Population Apoptotic (%)” value (Fibroblast [2]; 12 h, replicate 2) was 50% and 40%. For the same molecule, the “Population Fragmented Nuclei (%)” value (Fibroblast [2]; 12 h, replicate 2) was 46% and 56%, the “Population Healthy Nuclei (%)” value (Fibroblast [2]; 12 h, replicate 2) was 38% and 33% and the “Population Hoechst High Intensity Objects (%)” value (Fibroblast [2]; 12 h, replicate 2) was 29% and 43%. The “Population Membrane Permeable-Phenotype (%)” value (Fibroblast [2]; 12 h, replicate 2) was 10% and 11%, the “Population Mitochondria Different-Phenotype (%)” value (Fibroblast [2]; 12 h, replicate 2) was 10% and 27% and the “Population Mitotic Cells (%)” value (Fibroblast [2]; 12 h, replicate 2) was 50% and 60%. For the same molecule, the “Population Normal (%)” value (Fibroblast [2]; 12 h, replicate 2) was 70% and 56%, the “Population Pyknosed Nuclei (%)” value (Fibroblast [2]; 12 h, replicate 2) was 16% and 9% and the “Total Cell Count” value (Fibroblast [2]; 12 h, replicate 2) was 71 and 94. The “Population Apoptotic (%)” value (Fibroblast [2]; 24 h, replicate 1) was 57% and 91%, the “Population Fragmented Nuclei (%)” value (Fibroblast [2]; 24 h, replicate 1) was 18% and 31% and the “Population Healthy Nuclei (%)” value (Fibroblast [2]; 24 h, replicate 1) was 69% and 53%. For the same molecule, the “Population Hoechst High Intensity Objects (%)” value (Fibroblast [2]; 24 h, replicate 1) was 17% and 13%, the “Population Membrane Permeable-Phenotype (%)” value (Fibroblast [2]; 24 h, replicate 1) was 9% and 6% and the “Population Normal (%)” value (Fibroblast [2]; 24 h, replicate 1) was 82% and 86%. For the same molecule, the “Population Pyknosed Nuclei (%)” value (Fibroblast [2]; 24 h, replicate 1) was 14%, the “Total Cell Count” value (Fibroblast [2]; 24 h, replicate 1) was 264 and 192 and the “Population Apoptotic (%)” value (Fibroblast [2]; 24 h, replicate 2) was 33% and 66%. For the same molecule, the “Population Fragmented Nuclei (%)” value (Fibroblast [2]; 24 h, replicate 2) was 46% and 54%, the “Population Healthy Nuclei (%)” value (Fibroblast [2]; 24 h, replicate 2) was 42% and 33% and the “Population Hoechst High Intensity Objects (%)” value (Fibroblast [2]; 24 h, replicate 2) was 23% and 42%. The “Population Membrane Permeable-Phenotype (%)” value (Fibroblast [2]; 24 h, replicate 2) was 8% and 22%, the “Population Mitotic Cells (%)” value (Fibroblast [2]; 24 h, replicate 2) was 66% and 33% and the “Population Normal (%)” value (Fibroblast [2]; 24 h, replicate 2) was 76% and 57%. For the same molecule, the “Population Pyknosed Nuclei (%)” value (Fibroblast [2]; 24 h, replicate 2) was 11%, the “Total Cell Count” value (Fibroblast [2]; 24 h, replicate 2) was 71 and 92 and the “Growth Rate” value (U2OS [3]; 0 h, replicate number 1, timepoint 0 hours) was 0. The “Growth Rate” value (U2OS [3]; [7]) was 0, the “Growth Rate” value (U2OS [3]; [8]) was 0 and the “Growth Rate” value (U2OS [3]; [9]) was 0. The “Growth Rate” value (U2OS [3]; [10]) was 0, the “Growth Rate” value (Fibroblast [4]; [7]) was 0 and the “Growth Rate” value (Fibroblast [4]; [8]) was 0. The “Growth Rate” value (Fibroblast [4]; [9]) was 0, the “Growth Rate” value (Fibroblast [4]; [10]) was 0 and the “Growth Rate” value (HEK-293T [5]; [7]) was 0. The “Growth Rate” value (HEK-293T [5]; [8]) was 0, the “Growth Rate” value (HEK-293T [5]; [9]) was 0 and the “Growth Rate” value (HEK-293T [5]; [10]) was 0. The “Population Apoptotic (%)” value (U2OS [6]; 12 h, replicate 1) was 33% and 44%, the “Population Fragmented Nuclei (%)” value (U2OS [6]; 12 h, replicate 1) was 6% and 2% and the “Population Healthy Nuclei (%)” value (U2OS [6]; 12 h, replicate 1) was 84%. For the same molecule, the “Population Hoechst High Intensity Objects (%)” value (U2OS [6]; 12 h, replicate 1) was 3% and 4%, the “Population Mitochondria Different-Phenotype (%)” value (U2OS [6]; 12 h, replicate 1) was 12% and 33% and the “Population Mitotic Cells (%)” value (U2OS [6]; 12 h, replicate 1) was 66% and 55%. For the same molecule, the “Population Normal (%)” value (U2OS [6]; 12 h, replicate 1) was 96% and 95%, the “Population Pyknosed Nuclei (%)” value (U2OS [6]; 12 h, replicate 1) was 8% and 6% and the “Population Tubulin-Different-Phenotype (%)” value (U2OS [6]; 12 h, replicate 1) was 32%. The “Total Cell Count” value (U2OS [6]; 12 h, replicate 1) was 180 and 143, the “Population Apoptotic (%)” value (U2OS [6]; 12 h, replicate 2) was 0% and the “Population Fragmented Nuclei (%)” value (U2OS [6]; 12 h, replicate 2) was 5%. The “Population Healthy Nuclei (%)” value (U2OS [6]; 12 h, replicate 2) was 90% and 89%, the “Population Hoechst High Intensity Objects (%)” value (U2OS [6]; 12 h, replicate 2) was 12% and 8% and the “Population Mitochondria Different-Phenotype (%)” value (U2OS [6]; 12 h, replicate 2) was 16% and 15%. For the same molecule, the “Population Mitotic Cells (%)” value (U2OS [6]; 12 h, replicate 2) was 100%, the “Population Normal (%)” value (U2OS [6]; 12 h, replicate 2) was 87% and 91% and the “Population Pyknosed Nuclei (%)” value (U2OS [6]; 12 h, replicate 2) was 3% and 4%. The “Population Tubulin-Different-Phenotype (%)” value (U2OS [6]; 12 h, replicate 2) was 24% and 19%, the “Total Cell Count” value (U2OS [6]; 12 h, replicate 2) was 98 and 130 and the “Population Apoptotic (%)” value (U2OS [6]; 24 h, replicate 1) was 78% and 28%. The “Population Fragmented Nuclei (%)” value (U2OS [6]; 24 h, replicate 1) was 2% and 4%, the “Population Healthy Nuclei (%)” value (U2OS [6]; 24 h, replicate 1) was 90% and 92% and the “Population Hoechst High Intensity Objects (%)” value (U2OS [6]; 24 h, replicate 1) was 1%. For the same molecule, the “Population Membrane Permeable-Phenotype (%)” value (U2OS [6]; 24 h, replicate 1) was 7%, the “Population Mitochondria Different-Phenotype (%)” value (U2OS [6]; 24 h, replicate 1) was 14% and 24% and the “Population Normal (%)” value (U2OS [6]; 24 h, replicate 1) was 98%. For the same molecule, the “Population Pyknosed Nuclei (%)” value (U2OS [6]; 24 h, replicate 1) was 6% and 3%, the “Population Tubulin-Different-Phenotype (%)” value (U2OS [6]; 24 h, replicate 1) was 18% and 34% and the “Total Cell Count” value (U2OS [6]; 24 h, replicate 1) was 222 and 212. For the same molecule, the “Population Apoptotic (%)” value (U2OS [6]; 24 h, replicate 2) was 18% and 40%, the “Population Fragmented Nuclei (%)” value (U2OS [6]; 24 h, replicate 2) was 3% and 7% and the “Population Healthy Nuclei (%)” value (U2OS [6]; 24 h, replicate 2) was 80% and 89%. The “Population Hoechst High Intensity Objects (%)” value (U2OS [6]; 24 h, replicate 2) was 10% and 7%, the “Population Membrane Permeable-Phenotype (%)” value (U2OS [6]; 24 h, replicate 2) was 15% and 5% and the “Population Mitochondria Different-Phenotype (%)” value (U2OS [6]; 24 h, replicate 2) was 25% and 33%. The “Population Mitotic Cells (%)” value (U2OS [6]; 24 h, replicate 2) was 81% and 60%, the “Population Normal (%)” value (U2OS [6]; 24 h, replicate 2) was 89% and 92% and the “Population Pyknosed Nuclei (%)” value (U2OS [6]; 24 h, replicate 2) was 16%. For the same molecule, the “Population Tubulin-Different-Phenotype (%)” value (U2OS [6]; 24 h, replicate 2) was 15% and 28% and the “Total Cell Count” value (U2OS [6]; 24 h, replicate 2) was 108 and 162.
